According to ChEMBL document CHEMBL1156412, “Absolute stereostructures of three new sesquiterpenes from the fruit of Alpinia oxyphylla with inhibitory effects on nitric oxide production and degranulation in RBL-2H3 cells” (J Nat Prod, 2002):

What was measured:
RBL-2H3 [1] = assay: Inhibition of rat RBL2H3 cell degranulation assessed as inhibition of beta-hexosamidase release after 10 mins by microplate reader assay; format: functional, cell-based; conditions: RBL-2H3, 10 min
How it was run: (§1)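 RBL-2H3 cells, 2 × 10^5/well, sensitized overnight with 0.45 µg/mL anti-DNP IgE. Cells washed, then held in Siraganian buffer (pH 7.2, glucose, CaCl2, 0.1% BSA). Sample (0.1% DMSO final) added for 10 min, then DNP-BSA (10 µg/mL final) for 10 min at 37 °C. Supernatant β-hexosaminidase assayed on 1 mM p-nitrophenyl-N-acetyl-β-D-glucosaminide, pH 4.5, 1 h, 405 nm. Inhibition corrected for blank and spontaneous release; N=4.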

RBL-2H3 [2] = assay: Inhibition of rat RBL2H3 cell degranulation assessed as inhibition of beta-hexosamidase release at 30 uM after 10 mins by microplate reader assay relative to control; format: functional; conditions: RBL-2H3, 10 min; how it was run: as §1
RBL-2H3 [3] = assay: Inhibition of rat RBL2H3 cell degranulation assessed as inhibition of beta-hexosamidase release at 100 uM after 10 mins by microplate reader assay relative to control; format: functional; conditions: RBL-2H3, 10 min; how it was run: as §1
Macrophage [4] = assay: Inhibition of LPS-induced NO production in ddY mouse macrophages assessed as […] accumulation at 10 uM after 20 hrs by Griess reagent method relative to control; format: functional
How it was run: (§2)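 Adherent peritoneal macrophages from male ddY mice, 5 × 10^5 cells/well, in RPMI 1640 with 5% FCS. Cultured 20 h with 10 µg/mL LPS and compound (3-100 µM, 0.5% DMSO final). Nitrite in the medium measured with Griess reagent. Inhibition % = (A−B)/(A−C)×100 against LPS-only and unstimulated wells. N=4; IC50 determined graphically.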

Macrophage [5] = assay: Inhibition of LPS-induced NO production in ddY mouse macrophages assessed as […] accumulation after 20 hrs by Griess reagent method; format: functional, cell-based; how it was run: as §2
Macrophage [6] = assay: Inhibition of LPS-induced NO production in ddY mouse macrophages assessed as […] accumulation at 30 uM after 20 hrs by Griess reagent method relative to control; format: functional; how it was run: as §2
Macrophage [7] = assay: Inhibition of LPS-induced NO production in ddY mouse macrophages assessed as nitrite accumulation at 3 uM after 20 hrs by Griess reagent method relative to control
Macrophage [8] = assay: Inhibition of LPS-induced NO production in ddY mouse macrophages assessed as […] accumulation at 100 uM after 20 hrs by Griess reagent method relative to control; format: functional; how it was run: as §2
RBL-2H3 [9] = assay: Inhibition of rat RBL2H3 cell degranulation assessed as inhibition of beta-hexosamidase release at 10 uM after 10 mins by microplate reader assay relative to control; format: functional; conditions: RBL-2H3, 10 min; how it was run: as §1
[10] = Cytotoxicity against ddY mouse macrophages after 20 hrs by MTT assay; format: cell-based; conditions: macrophage
How it was run: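 Peritoneal exudate macrophages from male ddY mice (adherent after 1 h preculture, >95% macrophages) in RPMI 1640 with 5% FCS. Exposed to 10 µg/mL LPS plus test compound, 0.5% DMSO final, for 20 h. MTT then added for 4 h. Formazan dissolved in 2-propanol/0.04 M HCl and read at 570 nm (reference 655 nm).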

IC50 (RBL-2H3 [1])	IC50 (Macrophage [5])	SMILES	inhibition at 30 µM (RBL-2H3 [2])	inhibition at 100 µM (RBL-2H3 [3])	inhibition at 10 µM (Macrophage [4])	inhibition at 30 µM (Macrophage [6])	inhibition at 3 µM (Macrophage [7])	inhibition at 100 µM (Macrophage [8])	inhibition at 10 µM (RBL-2H3 [9])	Activity [10]
–	42 µM	C=C(C)[C@H]1C=C2[C@](C)(CCC[C@@]2(C)O)CC1 [OXYPHYLLOL A]	-15.1%	-24%	19.3%	40.4%	12.5%	74.2%	-8.3%	–
–	48 µM	C=C(C)[C@@H]1CC=C2[C@@H](O)CC[C@@H](C)[C@]2(C)C1	-9.2%	-8%	1.8%	31%	5.8%	65.3%	-5%	–
–	39 µM	C=C(C)[C@@H]1CC[C@@]2(C)CCC[C@@](C)(O)[C@@H]2C1	4.4%	11.9%	19.2%	42.2%	2.5%	73.3%	2.9%	–
–	21 µM	C=C(C)[C@@H]1CC[C@@]2(C)CC[C@@H](O)C(=C)C2C1 (some centres not stated) [ISOCYPEROL]	-11.9%	-28.9%	23.9%	64.4%	10.3%	96.8%	-5.3%	–
–	35 µM	C[C@@]12CCC(=O)C=C1[C@@](C)(O)[C@H](O)CC2 [OXYPHYLLENONE A]	-4.5%	-4.7%	-2.9%	43%	1.6%	85.7%	-3.3%	–
–	> 100 µM	C[C@@]12CCC(=O)C=C1[C@](C)(O)[C@H](O)CC2 [OXYPHYLLENONE B]	-1.3%	-1.8%	0.4%	19.2%	-8.1%	41.2%	-0.8%	–

The remaining lines, values behind:

SMILES	IC50 (RBL-2H3 [1])	IC50 (Macrophage [5])	inhibition at 30 µM (RBL-2H3 [2])	inhibition at 100 µM (RBL-2H3 [3])	inhibition at 10 µM (Macrophage [4])	inhibition at 30 µM (Macrophage [6])	inhibition at 3 µM (Macrophage [7])	inhibition at 100 µM (Macrophage [8])	inhibition at 10 µM (RBL-2H3 [9])	Activity [10]
COc1cc(/C=C/C(=O)CC(=O)/C=C/c2ccc(O)c(OC)c2)ccc1O [CURCUMIN]	3 µM	–	14.2%	62.6%	–	–	–	–	–	–
O=c1cc(-c2ccc(O)c(O)c2)oc2cc(O)cc(O)c12 [LUTEOLIN]	82 µM	–	–	–	–	–	–	–	–	–
CNC(=N)NCCC[C@H](N)C(=O)O [TILARGININE]	–	28 µM	–	–	17.7%	52.3%	2%	79.2%	–	–
CC(C)[C@@H]1CCC(=O)C2=C1[C@H](O)[C@](C)(O)CC2 [OXYPHYLLENODIOL A]	–	28 µM	0.4%	1.7%	16.9%	52.5%	11.8%	102%	1.1%	–
C=C(C)[C@@H]1CC[C@@]2(O)[C@@H](O)CC[C@@H](C)[C@]2(C)C1 [OXYPHYLLOL C]	–	–	2.4%	8.2%	–	–	–	–	-1.1%	–
C=C1CC[C@H]2C(C)(C)CCC[C@]2(C)[C@H]1C/C=C(/C=O)CC=O	–	22 µM	13.1%	42%	9.3%	68.1%	-4.7%	95.6%	-0.9%	Toxic
COc1cc(O)c2c(=O)c(O)c(-c3ccccc3)oc2c1 [IZALPININ]	–	> 30 µM	8.7%	27.5%	14.6%	13.4%	6.3%	41.5%	1.6%	Toxic
COc1cc(O)c2c(=O)cc(-c3ccccc3)oc2c1 [TECHTOCHRYSIN]	49 µM	23 µM	40.8%	75.1%	19.2%	60.6%	-0.1%	87.6%	11.9%	Toxic
C=C(C)[C@@H]1CCC2=CC(=O)C[C@@H](C)[C@]2(C)C1 [NOOTKATONE]	–	34 µM	8.2%	25.8%	10.7%	44.8%	-6.2%	86.9%	2%	–
CC(C)[C@H]1CCC(=O)C2=C1[C@H](O)[C@](C)(O)CC2 [OXYPHYLLENODIOL B]	–	> 100 µM	-3.3%	-3.1%	-0.4%	19.6%	-4.2%	40.1%	-4.3%	–
